In ChEMBL document CHEMBL4406859, “Antitumor and antiviral activities of 4-substituted 1,2,3-triazolyl-2,3-dibenzyl-L-ascorbic acid derivatives” (Eur J Med Chem, 2019):
Calls of active or inactive are those of the source. The rule behind the calls is not given here.

Key:
Human alphaherpesvirus 2 = test: Antiviral activity against Herpes simplex virus 2 G infected in human HELF cells assessed as reduction in virus-induced cytopathogenicity incubated for 7 days by microscopic analysis; assay type: functional, organism-based; conditions: for EC50: Human alphaherpesvirus 2, G, 168 h
Human alphaherpesvirus 1 [1] = test: Antiviral activity against Herpes simplex virus 1 TK-KOS-ACV infected in human HELF cells assessed as reduction in virus-induced cytopathogenicity incubated for 7 days by microscopic analysis; assay type: functional, organism-based
Cytomegalovirus [2] = test: Antiviral activity against Cytomegalovirus Davis infected in human HELF cells assessed as reduction in virus-induced cytopathogenicity incubated for 7 days by Giemsa staining based microscopic analysis; assay type: functional, organism-based; conditions: Human betaherpesvirus 5, Davis, 168 h
Procedure, shortened: (§1)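 Confluent HEL fibroblasts infected with CMV (Davis or AD-169) at 100 PFU/well for 2 h. Residual virus removed, then medium with graded compound concentrations added (duplicate). Incubated 7 days at 37 °C. Cytopathogenicity scored microscopically after ethanol fixation and Giemsa staining. EC50 read from plots of % cytopathogenicity versus concentration.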

Cytomegalovirus [3] = test: Antiviral activity against Cytomegalovirus AD169 infected in human HELF cells assessed as reduction in virus-induced cytopathogenicity incubated for 7 days by Giemsa staining based microscopic analysis; assay type: functional, organism-based; conditions: Human betaherpesvirus 5, AD169, HELF, 168 h; procedure, shortened: as §1
[4] = Cytotoxicity against human HELF cells assessed as reduction in cell viability incubated for 3 days by coulter counter method; assay type: cell-based; conditions: 72 h
Procedure, shortened: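 HEL cells seeded at 5 x 10^3/well and allowed to proliferate 24 h, then exposed to graded compound concentrations for 3 days at 37 °C. Cell number counted with a Coulter counter.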

[5] = Cytotoxicity against human HELF cells assessed as minimum cytotoxic concentration by observing alteration in cell morphology incubated for 3 days by microscopic analysis; assay type: cell-based; conditions: for MCC at 72 h: HELF cells
Procedure, shortened: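 Read-out is the minimum cytotoxic concentration (MCC): the lowest compound concentration giving a microscopically detectable change in cell morphology. Measured on confluent human embryonic lung (HEL) fibroblast cultures exposed to a range of compound concentrations.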

Human alphaherpesvirus 1 [6] = test: Antiviral activity against Herpes simplex virus 1 KOS infected in human HELF cells assessed as reduction in virus-induced cytopathogenicity incubated for 7 days by microscopic analysis; assay type: functional, organism-based; conditions: strain KOS
HeLa = test: Antiproliferative activity against human HeLa cells assessed as reduction in cell viability incubated for 72 hrs by MTT assay; assay type: functional, cell-based
Procedure, shortened: (§2)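 Cells (ATCC) grown in DMEM with 10 FBS, penicillin/streptomycin, 2 mM glutamine, 37 °C, 5 CO2. 5000 cells/well seeded; after 24 h, freshly prepared dilutions at five concentrations (0.01–100 μM) added for 72 h. MTT read-out; absorbance converted to percentage growth by NIH formulas. Two experiments in quadruplicate; IC50 by linear regression.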

Influenza A virus H3N2 [7] = test: Antiviral activity against Influenza A virus (A/HK/7/87(H3N2)) infected in dog MDCK cells assessed as reduction in virus-induced cytopathogenicity incubated for 7 days by microscopic analysis; assay type: functional, organism-based; conditions: A/Hong Kong/7/1987(H3N2)
Reovirus sp. = test: Antiviral activity against Reovirus infected in vero cells assessed as reduction in virus-induced cytopathogenicity incubated for 7 days by microscopic analysis; assay type: functional, organism-based
HepG2 = test: Antiproliferative activity against human HepG2 cells assessed as reduction in cell viability incubated for 72 hrs by MTT assay; assay type: functional, cell-based; conditions: HepG2, 72 h; procedure, shortened: as §2
Coxsackievirus B4 = test: Antiviral activity against Human coxsackievirus B4 infected in vero cells assessed as reduction in virus-induced cytopathogenicity incubated for 7 days by microscopic analysis; assay type: functional, organism-based
Human coronavirus 229E = test: Antiviral activity against Human coronavirus 229E infected in human HELF cells assessed as reduction in virus-induced cytopathogenicity incubated for 7 days by microscopic analysis; assay type: functional, organism-based
CFPAC-1 = test: Antiproliferative activity against human CFPAC-1 cells assessed as reduction in cell viability incubated for 72 hrs by MTT assay; assay type: functional, cell-based; procedure, shortened: as §2
Influenza A virus [8] = test: Antiviral activity against Influenza A virus (A/Ned/378/05(H1N1)) infected in dog MDCK cells assessed as reduction in virus-induced cytopathogenicity incubated for 7 days by MTS assay; assay type: functional, organism-based
MCF7 = test: Antiproliferative activity against human MCF7 cells assessed as reduction in cell viability incubated for 72 hrs by MTT assay; assay type: functional, cell-based; conditions: MCF7, 72 h; procedure, shortened: as §2
Influenza A virus [9] = test: Antiviral activity against Influenza A virus (A/Ned/378/05(H1N1)) infected in dog MDCK cells assessed as reduction in virus-induced cytopathogenicity incubated for 7 days by microscopic analysis; assay type: functional, organism-based
Human alphaherpesvirus 3 [10] = test: Antiviral activity against thymidine kinase deficient Varicella zoster virus infected in human HELF cells assessed as reduction in virus-induced cytopathogenicity incubated for 7 days by Giemsa staining based microscopic analysis; assay type: functional, organism-based; conditions: Human alphaherpesvirus 3, HELF, 168 h
Sindbis virus = test: Antiviral activity against Sindbis virus infected in vero cells assessed as reduction in virus-induced cytopathogenicity incubated for 7 days by microscopic analysis; assay type: functional, organism-based
Human alphaherpesvirus 3 [11] = test: Antiviral activity against thymidine kinase positive Varicella zoster virus infected in human HELF cells assessed as reduction in virus-induced cytopathogenicity incubated for 7 days by Giemsa staining based microscopic analysis; assay type: functional, organism-based; conditions: Human alphaherpesvirus 3, HELF, 168 h
SW-620 = test: Antiproliferative activity against human SW620 cells assessed as reduction in cell viability incubated for 72 hrs by MTT assay; assay type: functional, cell-based; conditions: SW-620, 72 h; procedure, shortened: as §2
HCT-116 = test: Antiproliferative activity against human HCT116cells assessed as reduction in cell viability incubated for 72 hrs by MTT assay; assay type: functional, cell-based; conditions: HCT-116, 72 h; procedure, shortened: as §2
A549 = test: Antiproliferative activity against human A549 cells assessed as reduction in cell viability incubated for 72 hrs by MTT assay; assay type: functional, cell-based; conditions: A549, 72 h; procedure, shortened: as §2
Influenza A virus H3N2 [12] = test: Antiviral activity against Influenza A virus (A/HK/7/87(H3N2)) infected in dog MDCK cells assessed as reduction in virus-induced cytopathogenicity incubated for 7 days by MTS assay; assay type: functional, organism-based; conditions: A/Hong Kong/7/1987(H3N2)
Influenza B virus [13] = test: Antiviral activity against Influenza B virus (B/Ned/537/05) infected in dog MDCK cells assessed as reduction in virus-induced cytopathogenicity incubated for 7 days by MTS assay; assay type: functional, organism-based
Human adenovirus 2 = test: Antiviral activity against Human adenovirus 2 infected in human HELF cells assessed as reduction in virus-induced cytopathogenicity incubated for 7 days by microscopic analysis; assay type: functional, organism-based
Influenza B virus [14] = test: Antiviral activity against Influenza B virus (B/Ned/537/05) infected in dog MDCK cells assessed as reduction in virus-induced cytopathogenicity incubated for 7 days by microscopic analysis; assay type: functional, organism-based
HFF = test: Cytotoxicity against human HFF cells assessed as reduction in cell viability incubated for 72 hrs by MTT assay; assay type: cell-based; procedure, shortened: as §2
[15] = Homo sapiens, CFPAC-1, 72 h, read-out: IC50

Compound | EC50 (Cytomegalovirus [2]) [µM] | EC50 (Cytomegalovirus [3]) [µM] | CC50 [4] [µM] | MCC at 72 h [5] [µM] | Activity (Human alphaherpesvirus 1 [6]) | IC50 (HeLa) [µM] | Activity (Influenza A virus H3N2 [7]) | Activity (Reovirus sp.) | IC50 (HepG2) [µM] | Activity (Human alphaherpesvirus 2) | Activity (Coxsackievirus B4) | Activity (Human coronavirus 229E) | Activity (Influenza A virus [8]) | IC50 (MCF7) [µM] | Activity (Influenza A virus [9]) | EC50 (Human alphaherpesvirus 3 [10]) [µM] | Activity (Human alphaherpesvirus 1 [1]) | Activity (Sindbis virus) | EC50 (Human alphaherpesvirus 3 [11]) [µM] | IC50 (SW-620) [µM] | other results
Nc1ccn(C[C@@H](CO)OCP(=O)(O)O)c(=O)n1 [CIDOFOVIR] | 0.65 | 0.43 | 214 |  |  |  |  |  |  |  |  |  |  |  |  |  |  |  |  |  | EC50 (Human alphaherpesvirus 2): 5.3 µM; EC50 (Human alphaherpesvirus 1 [1]; Human alphaherpesvirus 1, TK-KOS-ACV, 168 h): 4.5 µM; MCC ([5]; 72 h): 250 to 300 µM
Nc1nc(O)c2ncn(COC(CO)CO)c2n1 [GANCICLOVIR] | 2.3 | 3.15 | > 350 | > 350 |  |  |  |  |  |  |  |  |  |  |  |  |  |  |  |  | EC50 (Human alphaherpesvirus 2): 0.3 µM
O=C1O/C(=C\Cn2cc(-c3cc(F)cc(F)c3)nn2)C(OCc2ccccc2)=C1OCc1ccccc1 | 8.94 | 9.36 | > 100 | 100 | inactive | 17.7 | inactive | inactive | > 100 | inactive | inactive | inactive | inactive | > 100 | inactive | > 100 | inactive | inactive | 14.6 | > 100 | IC50 (CFPAC-1; cfpac-1): Not Active; IC50 (HCT-116): > 100 µM; IC50 (A549): > 100 µM; Activity (Influenza A virus H3N2 [12]): inactive; Activity (Influenza B virus [13]): inactive; Activity (Human adenovirus 2): inactive; Activity (Influenza B virus [14]): inactive; IC50 (HFF): > 100 µM
O=C1O/C(=C\Cn2cc(-c3ccc(Br)cc3)nn2)C(OCc2ccccc2)=C1OCc1ccccc1 | 8.94 | > 100 | > 100 | > 100 | inactive | 24.3 | inactive | inactive | > 100 | inactive | inactive | inactive | inactive | > 100 | inactive | > 100 | inactive | inactive | 44.7 | > 100 | IC50 (CFPAC-1; [15]): > 100 µM; IC50 (HCT-116): > 100 µM; IC50 (A549): > 100 µM; Activity (Influenza A virus H3N2 [12]): inactive; Activity (Influenza B virus [13]): inactive; Activity (Human adenovirus 2): inactive; Activity (Influenza B virus [14]): inactive; IC50 (HFF): > 100 µM
C[Si](C)(C)c1cn(C[C@H](O)[C@H]2OC(=O)C(OCc3ccccc3)=C2OCc2ccccc2)nn1 | 12.1 | > 100 | 22.3 | 100 | inactive | 22.3 | inactive | inactive | 24.1 | inactive | inactive | inactive | inactive | 12.1 | inactive | > 20 | inactive | inactive | > 20 | 56 | IC50 (CFPAC-1; [15]): 52.6 µM; IC50 (HCT-116): 31.8 µM; Activity (Influenza A virus H3N2 [12]): inactive; Activity (Influenza B virus [13]): inactive; Activity (Human adenovirus 2): inactive; Activity (Influenza B virus [14]): inactive; IC50 (HFF): 20 µM
